ChEMBL document CHEMBL1268843, “Synthesis, NMR characterization and divergent biological actions of 2'-hydroxy-ceramide/dihydroceramide stereoisomers in MCF7 cells” (Bioorg Med Chem, 2010)

Experiments:
MCF7 [1] = assay: Metabolic stability in human MCF7 cells assessed as C14-ceramide levels at 10 uM after 24 hrs by LC-MS/MS analysis relative to control; type: ADME, cell-based; conditions: mcf7, 24 h
Outline: (§1)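 MCF7 cells grown in parallel with proliferation sets, treated with compound in ethanol (<0.1%) for 24 h (or time course at 10 μM); Bligh & Dyer lipid extracts analysed by LC-MS/MS on triple quadrupole in positive-ion MRM; quantified against spiked-matrix calibration curves with internal standard, linear regression; levels normalized to phospholipid (pmol/nmol Pi), compared with control cells.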

MCF7 [2] = assay: Metabolic stability in human MCF7 cells assessed as cellular ceramide levels at up to 25 uM after 24 hrs by LC-MS/MS analysis; type: ADME, cell-based; conditions: mcf7, 24 h; outline: as §1
MCF7 [3] = assay: Metabolic stability in human MCF7 cells assessed as endogenous sphingosine levels at 10 uM after 24 hrs by LC-MS/MS analysis; type: ADME, cell-based; conditions: mcf7, 24 h; outline: as §1
MCF7 [4] = assay: Metabolic stability in human MCF7 cells assessed as endogenous 2-OH-ceramide levels at 2.5 to 20 uM after 24 hrs by LC-MS/MS analysis; type: ADME, cell-based; conditions: mcf7, 24 h; outline: as §1
MCF7 [5] = assay: Metabolic stability in human MCF7 cells assessed as cellular sphingosine levels at up to 25 uM after 24 hrs by LC-MS/MS analysis; type: ADME, cell-based; conditions: mcf7, 24 h; outline: as §1
MCF7 [6] = assay: Metabolic stability in human MCF7 cells assessed as ceramide species levels at up to 5 uM after 24 hrs by LC-MS/MS analysis; type: ADME, cell-based; conditions: mcf7, 24 h; outline: as §1
MCF7 [7] = assay: Metabolic stability in human MCF7 cells assessed as C18-ceramide levels at 10 uM after 24 hrs by LC-MS/MS analysis relative to control; type: ADME, cell-based; conditions: mcf7, 24 h; outline: as §1
MCF7 [8] = assay: Metabolic stability in human MCF7 cells assessed as C16-ceramide levels at 10 uM after 24 hrs by LC-MS/MS analysis relative to control; type: ADME, cell-based; conditions: mcf7, 24 h; outline: as §1
MCF7 [9] = assay: Metabolic stability in human MCF7 cells assessed as cellular ceramide levels at 10 uM after up to 30 hrs by LC-MS/MS analysis; type: ADME, cell-based; conditions: mcf7, 30 h; outline: as §1
MCF7 [10] = assay: Metabolic stability in human MCF7 cells assessed as cellular dihydroceramide levels at up to 5 uM after 24 hrs by LC-MS/MS analysis; type: ADME, cell-based; conditions: mcf7, 24 h; outline: as §1
MCF7 [11] = assay: Metabolic stability in human MCF7 cells assessed as cellular dihydrsphingosine levels at 40 uM after 24 hrs by LC-MS/MS analysis relative to control; type: ADME, cell-based; conditions: mcf7, 24 h; outline: as §1
MCF7 [12] = assay: Antiproliferative activity against human MCF7 cells after 24 hrs by trypan blue exclusion assay; type: functional, cell-based; conditions: MCF7, 24 h
MCF7 [13] = assay: Metabolic stability in human MCF7 cells assessed as cellular dihydroceramide levels at up to 10 uM after 24 hrs by LC-MS/MS analysis; type: ADME, cell-based; conditions: mcf7, 24 h; outline: as §1
MCF7 [14] = assay: Metabolic stability in human MCF7 cells assessed as cellular C16-dihydroceramide levels after 24 hrs by LC-MS/MS analysis; type: ADME, cell-based; conditions: mcf7, 24 h; outline: as §1
MCF7 [15] = assay: Metabolic stability in human MCF7 cells assessed as C24-ceramide levels at 20 uM after 24 hrs by LC-MS/MS analysis relative to control; type: ADME, cell-based; conditions: mcf7, 24 h; outline: as §1
MCF7 [16] = assay: Metabolic stability in human MCF7 cells assessed as C24:1-ceramide levels at 20 uM after 24 hrs by LC-MS/MS analysis relative to control; type: ADME, cell-based; conditions: mcf7, 24 h; outline: as §1
MCF7 [17] = assay: Metabolic stability in human MCF7 cells assessed as C14-ceramide levels at 20 uM after 24 hrs by LC-MS/MS analysis relative to control; type: ADME, cell-based; conditions: mcf7, 24 h; outline: as §1
MCF7 [18] = assay: Metabolic stability in human MCF7 cells assessed as C18-ceramide levels at 20 uM after 24 hrs by LC-MS/MS analysis relative to control; type: ADME, cell-based; conditions: mcf7, 24 h; outline: as §1
MCF7 [19] = assay: Metabolic stability in human MCF7 cells assessed as C16-ceramide levels at 20 uM after 24 hrs by LC-MS/MS analysis relative to control; type: ADME, cell-based; conditions: mcf7, 24 h; outline: as §1
MCF7 [20] = assay: Metabolic stability in human MCF7 cells assessed as cellular dihydroceramide levels at 40 uM after 24 hrs by LC-MS/MS analysis; type: ADME, cell-based; conditions: mcf7, 24 h; outline: as §1
MCF7 [21] = assay: Antiproliferative activity against human MCF7 cells assessed as inhibition of cell growth at 10 uM after 24 hrs by trypan blue exclusion assay; type: functional, cell-based

| Structure (SMILES) | Stability (MCF7 [2]) | Stability (MCF7 [4]) | Stability (MCF7 [5]) | Stability (MCF7 [9]) | Stability (MCF7 [11]) | IC50 (MCF7 [12]) [µM] | Stability (MCF7 [13]) | fold change (FC) (MCF7 [15]) | fold change (FC) (MCF7 [16]) | fold change (FC) (MCF7 [17]) | fold change (FC) (MCF7 [18]) | fold change (FC) (MCF7 [19]) | fold change (FC) (MCF7 [11]) | fold change (FC) (MCF7 [14]) | fold change (FC) (MCF7 [20]) | further results |
| --- | --- | --- | --- | --- | --- | --- | --- | --- | --- | --- | --- | --- | --- | --- | --- | --- |
| CCCCCCCCCCCCCCC[C@@H](O)[C@H](CO)NC(=O)[C@H](O)CCCC | – | – | – | – | Stable | 8 | Stable | – | – | – | – | – | – | – | – | Stability (MCF7 [10]): Stable; Stability (MCF7 [14]): Stable |
| CCCCCCCCCCCCCCC[C@@H](O)[C@H](CO)NC(=O)[C@@H](O)CCCC | – | – | – | – | Unstable | 12 | Stable | – | – | – | – | – | 16 | 25 | 19 | – |
| CCCCCCCCCCCCCCC[C@@H](O)[C@H](CO)NC(=O)CCCCC | – | – | – | – | – | 38 | Stable | – | – | – | – | – | 5 | 13 | 7 | Stability (MCF7 [21]): Stable |

More lines, main results first:

| Stability (MCF7 [2]) | Stability (MCF7 [4]) | Stability (MCF7 [5]) | Stability (MCF7 [9]) | Stability (MCF7 [11]) | IC50 (MCF7 [12]) [µM] | Stability (MCF7 [13]) | fold change (FC) (MCF7 [15]) | fold change (FC) (MCF7 [16]) | fold change (FC) (MCF7 [17]) | fold change (FC) (MCF7 [18]) | fold change (FC) (MCF7 [19]) | fold change (FC) (MCF7 [11]) | fold change (FC) (MCF7 [14]) | fold change (FC) (MCF7 [20]) | Structure (SMILES) | further results |
| --- | --- | --- | --- | --- | --- | --- | --- | --- | --- | --- | --- | --- | --- | --- | --- | --- |
| Stable | Stable | Stable | Stable | – | – | – | – | – | – | – | – | – | – | – | CCCCCCCCCCCCC/C=C/[C@@H](O)[C@H](CO)NC(=O)[C@H](O)CCCC | fold change (FC) (MCF7 [1]): 3; Stability (MCF7 [3]): Stable; Stability (MCF7 [6]): Stable; fold change (FC) (MCF7 [7]): 5; fold change (FC) (MCF7 [8]): 1.7 |
| – | – | – | – | – | 12 | – | 0.2 | 5 | 40 | 80 | 20 | – | – | – | CCCCCCCCCCCCC/C=C/[C@@H](O)[C@H](CO)NC(=O)CCCCC | – |
| Stable | Stable | Stable | Stable | – | – | – | 2 | 4 | 20 | 30 | 7 | – | – | – | CCCCCCCCCCCCC/C=C/[C@@H](O)[C@H](CO)NC(=O)[C@@H](O)CCCC | – |
